# Assay outcomes deposited in PubChem by several laboratories.
# HIF act = HIF pathway transcriptional activation; U2OS HRE-luciferase reporter, luminescence; normalized: DMSO 0%, desferrioxamine 100%; activation, % at 7.5 µM (by protocol); 0.32% of 300,000 active; AID 1910;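 active means mean activation of at least 10% of the iron chelator positive control signal, with at least half of replicates also reaching 10%; inconclusive means mean and replicate majority disagree about reaching 10%; inactive means mean and most replicates under 10%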
# FXN GAA850 act = increases GAA850 frataxin promoter reporter activity; HEK293 lucGAA850 FXN promoter luciferase reporter, 24 h; percent of 10 µM SAHA response; activation, % at 6 µM; 0.56% of 360,000 active; AID 540364;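 active means activation above the average of all compounds screened plus 3 SD, cutoff fixed separately per campaign, cut at about 7.5% in these data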;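 further: 0% = DMSO wells and 100% = 10 µM SAHA wells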
# proCasp7 act = counter-screen: procaspase-7 (human) activation. P55210. recombinant procaspase-7, Ac-DEVD-pNA absorbance 405 nm; D23A/D198A/D206A triple mutant, cannot self-cleave; scale: DMSO 0, 5 µM enzyme 100. activation, % at 8.5 µM. 0.093% of 330,000 active. AID 463210;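 active means percent activation above the screen-wide mean plus 3 SD, cut at about 25% in these data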
# Target sequence (P55210 whole entry D23A/D198A/D206A): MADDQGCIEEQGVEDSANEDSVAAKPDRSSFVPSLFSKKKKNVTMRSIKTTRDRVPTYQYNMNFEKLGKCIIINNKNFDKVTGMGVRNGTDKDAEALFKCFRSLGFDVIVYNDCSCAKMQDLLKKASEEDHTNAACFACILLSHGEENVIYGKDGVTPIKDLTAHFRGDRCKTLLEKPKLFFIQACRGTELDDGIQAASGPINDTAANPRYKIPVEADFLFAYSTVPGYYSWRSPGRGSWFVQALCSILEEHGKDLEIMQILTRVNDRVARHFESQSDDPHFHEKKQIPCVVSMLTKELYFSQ
#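 System: Uncleavable procaspase-7 mutant enzyme; Amount: 2 µM procaspase-7 mutant as dispensed; Schedule: 1 h compound preincubation, 2 h substrate cleavage, 25 °C; Measured by: 405 nm absorbance of p-nitroaniline; Evaluation: percent activation from buffer-corrected 0–120 min absorbance change; Control set: low DMSO alone, high DMSO plus 5 µM PC-7.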
# procasp3 activ = activators of human procaspase-3 | recombinant procaspase-3 D3A, Ac-DEVD-pNA absorbance 405 nm | activation, % at 8.5 µM | 0.11% of 330,000 active | AID 463141;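 active means activation above the mean of all tested compounds plus 3 SD, cut at about 21% in these data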;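 further: 0% = DMSO alone and 100% = DMSO wells spiked with extra 5 µM PC-3 D3A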
# Target sequence (P42574 whole entry D9A/D28A/D175A): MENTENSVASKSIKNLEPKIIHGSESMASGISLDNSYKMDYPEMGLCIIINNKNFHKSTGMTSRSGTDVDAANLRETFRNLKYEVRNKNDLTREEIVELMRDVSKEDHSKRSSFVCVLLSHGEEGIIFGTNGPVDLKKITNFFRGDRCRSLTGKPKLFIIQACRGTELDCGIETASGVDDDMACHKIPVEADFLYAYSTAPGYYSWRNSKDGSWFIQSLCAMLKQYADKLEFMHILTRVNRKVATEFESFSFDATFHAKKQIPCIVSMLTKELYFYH
#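 System: Procaspase-3 D3A mutant. Medium: Zinc-free 300 mM NaCl, 50 mM HEPES, 0.01% Triton X-100. Schedule: 1 h preincubation plus 2 h reaction at 25 °C. Measured by: 405 nm absorbance of p-nitroaniline, reads at 0 and 120 min. Read-out: percent activation relative to control range.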
# Calb FLC = affects C. albicans growth with fluconazole. C. albicans CaCi-2 (fluconazole-resistant clinical isolate) + fluconazole, Alamar Blue growth, 48 h. growth inhibition, % (concentration not given with the values). 0.57% of 300,000 active;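 active means growth inhibition above about 58% in most replicates, limit read from the data, passing the limit was not always enough; inconclusive means exactly half the replicates above a set limit; inactive means most replicates below a set limit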;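 further: all wells also contain fluconazole at 8 µg/ml as a sub-toxic cotreatment; 0% = median of DMSO wells and 100% = median of geldanamycin control wells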
# Neddylation inh = inhibitors of human cullin neddylation | P61081+Q13564 | TR-FRET cullin neddylation, biochemical | inhibition, % at 25 µM | 0.58% of 360,000 active | AID 651699; in the data active means inhibition above about 36%
# Starred values were filed as active, the others as inactive; ? = inconclusive; nt = no result shown. Only some compounds are listed: those with a hit (about 1.9% of all), similar ones and a draw of the others.
SMILES,HIF act,FXN GAA850 act,proCasp7 act,procasp3 activ,Calb FLC,Neddylation inh
CCN1CCN(C(=O)c2ccc(CSc3ccc(C)cc3)cc2)CC1,0,0,6,3,98*,-6
Cc1c(NC(=O)CSc2nnc(-c3ccncc3)n2C)c(=O)n(-c2ccccc2)n1C,nt,-1,nt,nt,nt,-1
O=C(NCc1ccc(Cl)cc1Cl)Nc1nc([C@@H]2O[C@H](CO)[C@@H](O)[C@H](O)[C@H]2O)cs1,nt,-1,nt,nt,nt,-23
Cc1sc(NC(=O)c2ccco2)c(C(c2ccccc2)N2CCC(C)CC2)c1C (stereo not drawn),-1,0,2,-4,23,45*
CCCCCc1ccnc(CC(=O)c2ccc(OC)cc2)c1,nt,0,nt,nt,nt,-4
CCOc1ccc(S(=O)(=O)N2CCCC(C(=O)Nc3cc(C)cc(C)c3)C2)cc1 (stereo not drawn),0,0,-11,-1,1,-1
COc1cc(N/N=C/c2ccc(N(C)C)cc2)ncn1,-1,2,-1,13,19,40*
O=C(Oc1c(CN2CCOCC2)cc(Cl)c2cccnc12)c1ccccc1Br,1,1,-3,-6,87*,-6
Nc1nc(-c2ccccc2)c(N=Nc2ccccc2Cl)s1,-1,3,-1,-10,101*,-86
CCc1ccc(NC(=O)CSc2ccc(-c3ccccn3)nn2)cc1,13*,0,5,2,11,-49
N#Cc1ccccc1S(=O)(=O)N1CCN(c2cnccn2)CC1,68*,0,-3,-2,12,20
Clc1c(CSc2nc3ccccc3o2)nc2sccn12,10*,5,3,-2,-34,0
COCCNC(=O)COC(=O)c1cc(-c2ccc(OC)cc2)nc2ccccc12,2,3,-3,7,6,44*
O=C(NNC(=O)c1cccnc1SCc1cccc([N+](=O)[O-])c1)c1ccccn1,30*,-7,-3,5,?,-24
O=C(Nc1cccc(Oc2ccccc2)c1)c1ccc(-n2cncn2)c2ccoc12,nt,1,nt,nt,nt,14
O=C(CCCc1ccccc1)Nc1ccnn1C1CCN(Cc2ccc(CO)o2)CC1,0,3,-19,3,4,1
COc1ccc(-c2cc(C(=O)OCC(=O)NC(C)(C)C)c3ccccc3n2)cc1,1,0,3,6,-10,nt
O=C(C1CCCCC1)N1C[C@H](n2cc(C3CC3)nn2)[C@@H](O)C[C@@H]1c1ccc(Cl)cc1,nt,-1,nt,nt,nt,-2
O=[N+]([O-])c1ccc(C=Nc2ccc(Cl)c([N+](=O)[O-])c2)s1,nt,4,nt,nt,nt,-17
COc1ccc(CN2CCC3CC2c2cc(Cl)ccc23)cc1 (stereo not drawn),nt,-3,nt,nt,nt,4
COC(=O)c1cn(CC(=O)NC2CCCCC2)c2ccccc12,0,-1,9,6,100*,-12
NS(=O)(=O)c1ccc(CCNC(=O)c2ccc3nc4ccc(Cl)cc4c(=O)n3c2)cc1,nt,-1,3,-1,5,47*
COc1ccc(-c2cc(CNc3nc4cc(-c5ccccc5C)sc4c(=O)n3C)on2)cc1,nt,5,nt,nt,nt,-429
COc1cccc(S(=O)(=O)N(C)C[C@@H]2OCc3cnnn3CCCC(=O)N([C@H](C)CO)C[C@@H]2C)c1,nt,1,nt,nt,nt,0
O=S(=O)(Nc1ccc(-c2cn3cccnc3n2)cc1)c1ccccc1,0,2,-2,4,-8,nt
SMILES,HIF act,FXN GAA850 act,proCasp7 act,procasp3 activ,Calb FLC,Neddylation inh
O=C(NC(=S)Nc1ccccc1O)c1ccc(Cl)cc1Cl,1,1,-10,-8,111*,-2
O=C(C=Cc1ccccc1)c1c[nH]c2ccccc2c1=O,nt,-5,nt,nt,nt,9
Fc1cccc2sc(Nc3nnc(-c4ccco4)o3)nc12,2,2,0,-5,85*,nt
C=CCn1c(SCc2ccccc2F)nc2cc(C(=O)O)ccc2c1=O,1,-2,-2,3,33,1
Cc1ccc(Sc2ccc([N+](=O)[O-])cc2[N+](=O)[O-])nc1,-1,0,9,-4,33,-50
COc1ccc(NC(=O)CSc2cccc3cccnc23)c(OC)c1,-2,1,-3,0,-19,-14
CCCCCCCCCCCCCCCC[N+](C)(C)CC,1,-3,-2,-13,77*,5
O=[N+]([O-])c1ccc(O)c(P(=O)(c2ccccc2)c2ccccc2)c1,1,3,-6,-7,100*,-25
c1ccc2nc(N3CCCC3)c(N3CCCC3)nc2c1,1,1,7,2,-15,46*
CC1=C(C(=O)N(C(C)C)C(C)C)CC(CC(=O)NCCCCc2ccccc2)C(=O)N1Cc1ccc(F)cc1 (stereo not drawn),nt,nt,nt,nt,nt,0
COc1ccc(C(=O)NC(C)Cc2c[nH]c3ccccc23)cc1 (stereo not drawn),nt,2,nt,nt,nt,-5
COc1ccc(OC)c(/C=C/C(=O)OCC(=O)NCc2ccco2)c1,nt,1,-14,-8,nt,41*
COC(=O)Nc1nnc(/C=C/c2ccc(OC)cc2)s1,1,5,-5,-2,8,29
CCOC1=C2[C@@H](CN(S(=O)(=O)c3ccc(C)cc3)[C@H]2c2ccccc2)[C@H]2C(=O)N(Cc3ccccc3)C(=O)[C@H]2C1,nt,nt,nt,nt,nt,-18
CCOc1ccc2[nH]c(=O)c(CN(Cc3ccco3)Cc3nnnn3Cc3ccccc3)cc2c1,0,4,-8,-17,13,34
CCC(=Cc1ccccc1OC)c1ccncc1,nt,-1,nt,nt,nt,-10
O=C(CSc1nc(-c2ccccc2)cs1)Nc1nccs1,0,-1,4,-4,112*,3
CCOCCCNC(=O)C(NC(=O)c1ccccc1O)c1ccc(Cl)cc1 (stereo not drawn),0,-3,0,-4,-2,43*
COc1ccc(-c2nnc(-c3cc4ccccc4oc3=O)o2)cc1,nt,2,4,4,8,nt
CC(C)N1C(=O)S/C(=C/c2ccc3c(c2)n(C)c(=O)n3C)C1=O,1,4,-7,-6,47,25
Nc1nc2n(n1)C1(CCCCC1)C1=C(CCCC1)N2,0,nt,-9,1,-4,nt
CCN(CC)Cc1ccc(NC(=O)c2sc3cc(Cl)ccc3c2Cl)cc1,0,0,2,-3,103*,-52
COc1ccc2cc3cc(C(=O)N4CC(C)CC(C)C4)oc3nc2c1 (stereo not drawn),4,3,-4,8,-4,38
